pIC50, pKi: −log10 of the molar value.
Legend:
[1] = target: T1, Adenosine receptor A1 (Homo sapiens, UniProt P30542); test: Displacement of [3H]DPCPX from human adenosine A1 receptor expressed in HEK293 cells by scintillation counting; format: cell-based
T1 sequence (P30542 whole entry): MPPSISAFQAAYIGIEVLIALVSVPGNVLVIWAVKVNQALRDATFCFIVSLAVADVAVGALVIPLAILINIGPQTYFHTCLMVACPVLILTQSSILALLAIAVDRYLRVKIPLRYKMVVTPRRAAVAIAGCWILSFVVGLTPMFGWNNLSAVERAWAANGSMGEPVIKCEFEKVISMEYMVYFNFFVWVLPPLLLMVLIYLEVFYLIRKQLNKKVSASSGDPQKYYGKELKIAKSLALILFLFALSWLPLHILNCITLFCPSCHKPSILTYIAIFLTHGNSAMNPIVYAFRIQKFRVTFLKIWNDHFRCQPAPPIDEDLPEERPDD

[2] = target: Adenosine receptor A2a (Homo sapiens, UniProt P29274); test: Displacement of [3H]ZM241385 from human adenosine A2A receptor expressed in HEK293 cells by scintillation counting; format: cell-based
[3] = species: Homo sapiens; test: Selectivity ratio of Ki for human adenosine A1 receptor to Ki for human adenosine A2A receptor
[4] = target: T2, Adenosine receptor A3 (Homo sapiens) (UniProt P0DMS8); test: Displacement of [I125]I-AB-MECA from human adenosine A3 receptor expressed in CHO cells at 10 uM by scintillation counting; format: cell-based
T2 sequence (whole entry): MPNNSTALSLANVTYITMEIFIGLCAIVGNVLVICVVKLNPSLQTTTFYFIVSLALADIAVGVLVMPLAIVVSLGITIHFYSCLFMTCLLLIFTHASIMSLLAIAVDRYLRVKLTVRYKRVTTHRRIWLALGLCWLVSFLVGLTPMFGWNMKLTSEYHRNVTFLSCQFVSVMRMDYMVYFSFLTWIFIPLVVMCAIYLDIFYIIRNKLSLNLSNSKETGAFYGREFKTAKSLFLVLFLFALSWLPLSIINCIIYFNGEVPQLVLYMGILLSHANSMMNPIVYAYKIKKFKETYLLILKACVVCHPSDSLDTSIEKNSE

[5] = target: T3, Adenosine receptor A2b (Homo sapiens, UniProt P29275); test: Antagonist activity at human recombinant adenosine A2B receptor expressed in CHO cells assessed as inhibition of NECA-stimulated adenylyl cyclase activity; format: functional, cell-based
T3 sequence (P29275 whole entry): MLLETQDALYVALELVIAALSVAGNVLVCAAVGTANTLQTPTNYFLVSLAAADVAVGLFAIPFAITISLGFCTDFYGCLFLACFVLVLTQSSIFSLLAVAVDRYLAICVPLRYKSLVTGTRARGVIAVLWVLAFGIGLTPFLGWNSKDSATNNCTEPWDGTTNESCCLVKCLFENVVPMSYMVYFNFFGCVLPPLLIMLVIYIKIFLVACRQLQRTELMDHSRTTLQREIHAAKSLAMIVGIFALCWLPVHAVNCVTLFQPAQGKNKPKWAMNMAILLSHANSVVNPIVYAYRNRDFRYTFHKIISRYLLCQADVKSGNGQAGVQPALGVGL
Procedure, shortened: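 Membranes from CHO cells stably expressing the hA2B receptor were incubated 20 min with about 150,000 cpm [α-32P]ATP, without EGTA and NaCl. The read-out was antagonist concentration-dependent inhibition of NECA-stimulated adenylyl cyclase. IC50 was calculated with the Hill equation.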

[6] = target: T4, Adenosine receptor A1 (Homo sapiens) (UniProt P30542); test: Displacement of [3H]DPCPX from human adenosine A1 receptor expressed in HEK293 cells at 10 uM by scintillation counting; format: cell-based
T4 sequence (whole entry): T1 sequence (P30542 whole entry)

[7] = target: T2, Adenosine receptor A3 (Homo sapiens); test: Antagonist activity at human adenosine A3 receptor; format: functional
[8] = target: T5, Adenosine receptor A1 (Rattus norvegicus) (UniProt P25099); test: Antagonist activity at rat adenosine A1 receptor; format: functional
T5 sequence (whole entry): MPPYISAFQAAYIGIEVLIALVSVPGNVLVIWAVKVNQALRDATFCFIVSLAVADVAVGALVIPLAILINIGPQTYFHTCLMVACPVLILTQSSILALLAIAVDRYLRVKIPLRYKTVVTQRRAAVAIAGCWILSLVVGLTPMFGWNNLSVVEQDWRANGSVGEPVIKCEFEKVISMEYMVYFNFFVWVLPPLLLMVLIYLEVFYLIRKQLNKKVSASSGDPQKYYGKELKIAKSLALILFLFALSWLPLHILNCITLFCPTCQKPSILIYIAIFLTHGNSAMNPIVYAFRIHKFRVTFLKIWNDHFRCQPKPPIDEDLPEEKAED

[9] = target: T6, Adenosine receptor A2b (Homo sapiens) (UniProt P29275); test: Antagonist activity at human adenosine A2B receptor; format: functional
T6 sequence (whole entry): T3 sequence (P29275 whole entry)

[10] = species: Homo sapiens; test: Selectivity ratio of Ki for human adenosine A3 receptor to Ki for human adenosine A2A receptor
[11] = target: T4, Adenosine receptor A1 (Homo sapiens); test: Antagonist activity at human adenosine A1 receptor; format: functional
[12] = target: T7, Adenosine receptor A3 (Homo sapiens, UniProt P0DMS8); test: Displacement of [I125]I-AB-MECA from human adenosine A3 receptor expressed in CHO cells by scintillation counting; format: cell-based
T7 sequence (P0DMS8 whole entry): T2 sequence (whole entry)

Chain of Adenosine receptor A2a (P29274 whole entry): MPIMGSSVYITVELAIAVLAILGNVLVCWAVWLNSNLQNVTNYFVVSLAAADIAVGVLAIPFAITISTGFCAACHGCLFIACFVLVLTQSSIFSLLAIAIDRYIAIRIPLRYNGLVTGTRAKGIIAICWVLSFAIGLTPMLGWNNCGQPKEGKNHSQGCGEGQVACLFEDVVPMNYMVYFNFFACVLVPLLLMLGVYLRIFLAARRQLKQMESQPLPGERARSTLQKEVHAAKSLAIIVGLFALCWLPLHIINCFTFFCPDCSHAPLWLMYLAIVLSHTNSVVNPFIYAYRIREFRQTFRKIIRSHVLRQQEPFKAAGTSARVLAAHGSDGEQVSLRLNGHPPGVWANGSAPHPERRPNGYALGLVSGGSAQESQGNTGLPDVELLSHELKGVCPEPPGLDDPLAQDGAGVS

SMILES | pKi [1] | pKi [2] | Ratio Ki [3] | Activity [4] | pIC50 [5] | Activity [6] | Antagonist potency [7] | INH [8] | Antagonist potency (inhibitory concentration) [9] | Ratio Ki [10] | INH [11] | pKi [12]
CC(C)(C)OC(=O)NCC1CCC(CNc2nc(N)n3nc(-c4ccco4)nc3n2)CC1 (stereo not given) | 5.41 | 7.16 | 56 | 75.5% | 5.15 |  |  |  |  |  |  | 
CCCCC(=O)N1CCN(c2nc(N)n3nc(-c4ccco4)nc3n2)CC1 |  | 6.91 |  | 56.2% | < 4.00 | 10.8% |  |  |  |  |  | 
CC(C)(C)OC(=O)NCCCCCNc1nc(N)n2nc(-c3ccco3)nc2n1 | 6.02 | 7.35 | 21.5 | 68.6% | < 5.00 |  |  |  |  |  |  | 
Nc1nc(Oc2ccccc2)nc2nc(-c3ccco3)nn12 |  |  |  |  |  |  | 489 nM | 2.72 µM | 3.42 µM |  |  | 
Nc1nc(O)nc2nc(-c3ccco3)nn12 | 5.51 | 6.70 | 15.5 | 43.9% | < 5.00 |  |  |  |  | 50 |  | 
COc1ccc(CCCn2ncc3c2nc(N)n2nc(-c4ccco4)nc32)cc1 |  |  |  |  |  |  | > 10000 nM |  | > 10 µM |  | 1110 nM | 
Nc1nc(N2CCCC2)nc2nc(-c3ccco3)nn12 | 5.71 | 7.23 | 33 | 75% | < 4.52 |  |  |  |  |  |  | 
O=C(Nc1nc(Oc2ccccc2)nc2nc(-c3ccco3)nn12)c1ccccc1 |  | 6.00 |  | 32.3% | < 5.00 | 26.2% |  |  |  |  |  | 
Nc1nc(N2CCN3C[C@@H](COc4cccc(F)c4)CC[C@H]3C2)nc2nc(-c3ccco3)nn12 |  |  |  |  |  |  |  | 3.3 µM |  |  |  | 
CC(C)(C)OC(=O)NCCNc1nc(N)n2nc(-c3ccco3)nc2n1 | 5.43 | 7.39 | 91 |  | < 5.00 |  |  |  |  | 36 |  | 5.83
CC(C)(C)OC(=O)NCCNc1nc(NCCNC(=O)OC(C)(C)C)n2nc(-c3ccco3)nc2n1 |  | 5.36 |  |  | < 4.00 | 7.4% |  |  |  | 1.9 |  | 5.07
Nc1nc(N2CCN(Cc3ccccc3)CC2)nc2nc(-c3ccco3)nn12 | 6.01 | 7.69 | 47.5 | 71.9% | < 4.52 |  |  |  |  |  |  | 
CC(C)(C)CC(=O)N1CCN(c2nc(N)n3nc(-c4ccco4)nc3n2)CC1 |  | 7.95 | 900 | 41.9% | < 4.00 | 53.1% |  |  |  | > 900 |  | 
Nc1nc(N2CCN(Cc3ccc(Br)cc3)CC2)nc2nc(-c3ccco3)nn12 | 7.06 | 7.56 | 3.2 | 49.8% | < 5.00 |  |  |  |  | 300 |  | 
O=C(Nc1nc(O)nc2nc(-c3ccco3)nn12)c1ccccc1 |  | 5.76 |  | 75.9% | < 4.00 | 34.4% |  |  |  |  |  | 
Nc1nc(N2CCNCC2)nc2nc(-c3ccco3)nn12 |  | 6.82 |  | 29.9% | < 4.52 | 28.6% |  |  |  |  |  | 
NCCCNc1nc(N)n2nc(-c3ccco3)nc2n1 |  | 6.57 |  | 40.5% | < 4.52 | 44.3% |  |  |  |  |  | 
Nc1nc(N2CCN(C(=O)c3cccc4ccccc34)CC2)nc2nc(-c3ccco3)nn12 |  | 5.11 |  | 31.1% | < 4.00 | 4.9% |  |  |  |  |  | 
Nc1nc(NC(=O)c2ccccc2)n2nc(-c3ccco3)nc2n1 | 5.74 | 7.36 | 40 | 67.2% | 5.15 |  |  |  |  |  |  | 
